# Read-outs that look alike come from different tables or passages of the source. Square brackets hold non-standard residues; d marks the D form. Peptide text beside a SMILES is read from it. * marks the point of attachment. FITC = O=C1OC2(c3ccc(O)cc3Oc3cc(O)ccc32)c2ccc(NC(=S)*)cc21; pT = C[C@@H](OP(=O)(O)O)[C@H](N)C(=O)O; pS = N[C@@H](COP(=O)(O)O)C(=O)O
# T1: FITC-labeled MDC1 consensus SDT di-phospho-peptide FITC-GFIDpSDpTDVEEE-NH2
# T1 peptide: {FITC}-GFID[pS]D[pT]DVEEE-NH2
# T2: FITC-labeled pSer MDC1 consensus SDT peptide FITC-GFIDpSDTDVEEE-NH2
# T2 chain: GFIDSDTDVEEE
# T3: FITC-labeled MDC1 consensus SDT di-phospho-peptide FITC-GFIDpSDpTDVEEE-NH2
# T3 chain: GFIDSDTDVEEE
# T4: FITC-labeled non-phosphorylated MDC1 consensus SDT peptide FITC-…-NH2
# T4 chain: GFIDSDTDVEEE
# T5: FITC-labeled pThr MDC1 consensus SDT peptide FITC-GFIDSDpTDVEEE-NH2
# T5 chain: GFIDSDTDVEEE
# T6: FITC-labeled MDC1 SDT di-phospho-peptide with +2 Val to Asp, FITC-GFIDpSDpTDDEEE-NH2
# T6 chain: GFIDSDTDDEEE
# B1: GST-TopBP1 BRCT4/5 (549-746) (domain or fragment)
# chain: EEGLFSQKSFLVLGFSNENESNIANIIKENAGKIMSLLSRTVADYAVVPLLGCEVEATVGEVVTNTWLVTCIDYQTLFDPKSNPLFTPVPVMTGMTPLEDCVISFSQCAGAEKESLTFLANLLGASVQEYFVRKSNAKKGMFASTHLILKERGGSKYEAAKKWNLPAVTIAWLLETARTGKRADESHFLIENSTKEER
# B2: GST-TopBP1 BRCT5 (641-746), Q92547 641-746 (domain or fragment)
# chain: TGMTPLEDCVISFSQCAGAEKESLTFLANLLGASVQEYFVRKSNAKKGMFASTHLILKERGGSKYEAAKKWNLPAVTIAWLLETARTGKRADESHFLIENSTKEER
# modifications: not checked
# What was measured:
# GST-TopBP1 BRCT5 = GST-TopBP1 BRCT5 (Homo sapiens, UniProt Q92547); experiment: Fluorescence polarization; type: binding
# Summary of the method: (§1)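 Human TopBP1 GST fusions of BRCT4/5 (549–746) or BRCT5 (641–746), wild type or point mutants, were expressed in E. coli BL21-Gold and glutathione-affinity purified. Plates sat 15 min at room temperature, then FP was read at ex 485/em 538 nm. Kd was curve-fitted and averaged over ≥3 independent titrations.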
# GST-TopBP1 BRCT4/5 = GST-TopBP1 BRCT4/5 (Homo sapiens, UniProt Q92547); experiment: Fluorescence polarization; type: binding
# Summary of the method: as §1
# GST-BRCT5 K704A (TopBP1) = GST-BRCT5 K704A (TopBP1) (Homo sapiens, UniProt Q92547, K704A); experiment: Fluorescence polarization; type: binding
# GST-BRCT5 K704A (TopBP1), sequence (Q92547 641-746 K704A): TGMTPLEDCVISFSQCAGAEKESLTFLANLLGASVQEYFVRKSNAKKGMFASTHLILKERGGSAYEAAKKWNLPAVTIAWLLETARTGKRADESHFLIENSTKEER
# Summary of the method: as §1
# [1] = target: GST-BRCT5 R681E/K682E (TopBP1) (Homo sapiens, UniProt Q92547, K682E/R681E); experiment: Fluorescence polarization; type: binding
# GST-BRCT5 R681E/K682E (TopBP1), sequence (Q92547 641-746 R681E/K682E): as the sequence (Q92547 641-746 K704A) above, with R41E, K42E, A64K counted along it
# Summary of the method: as §1
# [2] = target: T1, FITC-labeled MDC1 consensus SDT …; experiment: fluorescence polarisation
# [3] = target: T2, FITC-labeled pSer MDC1 consensus SDT …; experiment: fluorescence polarisation
# [4] = target: T3, FITC-labeled MDC1 consensus SDT …; experiment: fluorescence polarisation
# [5] = target: T4, FITC-labeled non-phosphorylated MDC1 …; experiment: fluorescence polarisation
# [6] = target: T5, FITC-labeled pThr MDC1 consensus SDT …; experiment: fluorescence polarisation
# [7] = target: T6, FITC-labeled MDC1 SDT …; experiment: fluorescence polarisation
molecule,measurement,setting,value
CC[C@H](C)[C@H](NC(=O)[C@H](Cc1ccccc1)NC(=O)CNC(=S)Nc1ccc2c(c1)C(=O)OC21c2ccc(O)cc2Oc2cc(O)ccc21)C(=O)N[C@@H](CC(=O)O)C(=O)N[C@@H](CO)C(=O)N[C@@H](CC(=O)O)C(=O)N[C@H](C(=O)N[C@@H](CC(=O)O)C(=O)N[C@H](C(=O)N[C@@H](CCC(=O)O)C(=O)N[C@@H](CCC(=O)O)C(=O)N[C@@H](CCC(=O)O)C(N)=O)C(C)C)[C@@H](C)O [FITC-GFIDSDTDVEEE-NH2] ({FITC}-GFIDSDTDVEEE-NH2),Kd,GST-TopBP1 BRCT5,310 ± 70 µM
CC[C@H](C)[C@H](NC(=O)[C@H](Cc1ccccc1)NC(=O)CNC(=S)Nc1ccc2c(c1)C(=O)OC21c2ccc(O)cc2Oc2cc(O)ccc21)C(=O)N[C@@H](CC(=O)O)C(=O)N[C@@H](CO)C(=O)N[C@@H](CC(=O)O)C(=O)N[C@H](C(=O)N[C@@H](CC(=O)O)C(=O)N[C@H](C(=O)N[C@@H](CCC(=O)O)C(=O)N[C@@H](CCC(=O)O)C(=O)N[C@@H](CCC(=O)O)C(N)=O)C(C)C)[C@@H](C)OP(=O)(O)O [FITC-GFIDSDpTDVEEE-NH2] ({FITC}-GFIDSD[pT]DVEEE-NH2),Kd,GST-TopBP1 BRCT5,98 ± 9 µM
CC[C@H](C)[C@H](NC(=O)[C@H](Cc1ccccc1)NC(=O)CNC(=S)Nc1ccc2c(c1)C(=O)OC21c2ccc(O)cc2Oc2cc(O)ccc21)C(=O)N[C@@H](CC(=O)O)C(=O)N[C@@H](COP(=O)(O)O)C(=O)N[C@@H](CC(=O)O)C(=O)N[C@H](C(=O)N[C@@H](CC(=O)O)C(=O)N[C@H](C(=O)N[C@@H](CCC(=O)O)C(=O)N[C@@H](CCC(=O)O)C(=O)N[C@@H](CCC(=O)O)C(N)=O)C(C)C)[C@@H](C)O [FITC-GFIDpSDTDVEEE-NH2] ({FITC}-GFID[pS]DTDVEEE-NH2),Kd,GST-TopBP1 BRCT5,105 ± 9 µM
CC[C@H](C)[C@H](NC(=O)[C@H](Cc1ccccc1)NC(=O)CNC(=S)Nc1ccc2c(c1)C(=O)OC21c2ccc(O)cc2Oc2cc(O)ccc21)C(=O)N[C@@H](CC(=O)O)C(=O)N[C@@H](COP(=O)(O)O)C(=O)N[C@@H](CC(=O)O)C(=O)N[C@H](C(=O)N[C@@H](CC(=O)O)C(=O)N[C@@H](CC(=O)O)C(=O)N[C@@H](CCC(=O)O)C(=O)N[C@@H](CCC(=O)O)C(=O)N[C@@H](CCC(=O)O)C(N)=O)[C@@H](C)OP(=O)(O)O [FITC-GFIDpSDpTDDEEE-NH2] ({FITC}-GFID[pS]D[pT]DDEEE-NH2),Kd,GST-TopBP1 BRCT5,24 ± 3 µM
CC[C@H](C)[C@H](NC(=O)[C@H](Cc1ccccc1)NC(=O)CNC(=S)Nc1ccc2c(c1)C(=O)OC21c2ccc(O)cc2Oc2cc(O)ccc21)C(=O)N[C@@H](CC(=O)O)C(=O)N[C@@H](COP(=O)(O)O)C(=O)N[C@@H](CC(=O)O)C(=O)N[C@H](C(=O)N[C@@H](CC(=O)O)C(=O)N[C@H](C(=O)N[C@@H](CCC(=O)O)C(=O)N[C@@H](CCC(=O)O)C(=O)N[C@@H](CCC(=O)O)C(N)=O)C(C)C)[C@@H](C)OP(=O)(O)O [FITC-GFIDpSDpTDVEEE-NH2] ({FITC}-GFID[pS]D[pT]DVEEE-NH2),Kd,GST-TopBP1 BRCT4/5,27 ± 4 µM
same,Kd,GST-BRCT5 K704A (TopBP1),210 ± 50 µM
same,Kd,[1],280 ± 60 µM
same,Kd,GST-TopBP1 BRCT5,28 ± 4 µM
B1,Kd,[2],27 ± 4 µM
B2,Kd,[3],105 µM
same,Kd,[4],28 µM
same,Kd,[5],310 µM
same,Kd,[6],98 µM
same,Kd,[7],24 µM

# Reference: paper PMC3760280 (Structure (London, England : 1993), 2013)
